Measured values taken from ChEMBL document CHEMBL4689842, “EUbOPEN Chemogenomics Library wave 1” (2021).
Several values for one entry are separate records, joined by “and”; a condition that tells them apart may be missing. Identical values can stand only once.

Tested on: HEK-293T
Assay: Multiplex assay against HEK293T;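 for Population Tubulin-Different-Phenotype (%): share of the cells with healthy nuclei that show this phenotype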
Assay type: toxicity, cell-based
Settings: human
How it was run: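 Phenotypes for tubulin, mitochondrial mass and membrane permeability are expressed as per cents of healthy-nucleus cells. Cells were stained live at seeding with Hoechst33342, BioTracker Green Microtubule Cytoskeleton Dye, MitoTracker Red and Annexin V Alexa Fluor 680, then imaged after compound addition on a CQ1 microscope at 37°C and 5% CO2. Machine-learning gating in CellPathfinder separated Hoechst high-intensity objects from normal cells, divided normal cells by nuclear state (healthy, pyknosed, fragmented) and divided pyknosed cells into mitotic or apoptotic.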

[1] = 12 h, 1 µM, compound concentration 1 uM, replicate 1
[2] = 12 h, 1 µM, compound concentration 1 uM, replicate 2
[3] = 12 h, 10 µM, compound concentration 10 uM, replicate 1
[4] = 12 h, 10 µM, compound concentration 10 uM, replicate 2
[5] = 24 h, 1 µM, compound concentration 1 uM, replicate 1
[6] = 24 h, 1 µM, compound concentration 1 uM, replicate 2
[7] = 24 h, 10 µM, compound concentration 10 uM, replicate 1
[8] = 24 h, 10 µM, compound concentration 10 uM, replicate 2
[9] = 48 h, 1 µM, compound concentration 1 uM, replicate 1
[10] = 48 h, 1 µM, compound concentration 1 uM, replicate 2
[11] = 48 h, 10 µM, compound concentration 10 uM, replicate 1
[12] = 48 h, 10 µM, compound concentration 10 uM, replicate 2

SMILES: CS(=O)(=O)N1CCCC(NC(=O)[C@H](CCC2CCCCC2)NC(=O)c2ccc(CNc3ncnc4c3nnn4-c3ccccc3)cc2)C1 (some centres not stated) [SR-301]
- Population Apoptotic (%) [1]: 26% and 51% and 37%
- Population Fragmented Nuclei (%) [1]: 13% and 14% and 15%
- Population Healthy Nuclei (%) [1]: 22% and 17% and 20%
- Population Hoechst High Intensity Objects (%) [1]: 13% and 14%
- Population Membrane Permeable-Phenotype (%) [1]: 8% and 3%
- Population Mitochondria Different-Phenotype (%) [1]: 85% and 84%
- Population Mitotic Cells (%) [1]: 73% and 48% and 62%
- Population Normal (%) [1]: 86% and 85%
- Population Pyknosed Nuclei (%) [1]: 64% and 67%
- Population Tubulin-Different-Phenotype (%) [1]: 46% and 57% and 55%
- Total Cell Count [1]: 584 and 339 and 397
- Population Apoptotic (%) [2]: 20% and 16% and 18%
- Population Fragmented Nuclei (%) [2]: 5% and 8% and 4%
- Population Healthy Nuclei (%) [2]: 41% and 36% and 50%
- Population Membrane Permeable-Phenotype (%) [2]: 4% and 1% and 5%
- Population Mitochondria Different-Phenotype (%) [2]: 41% and 30%
- Population Mitotic Cells (%) [2]: 79% and 83% and 81%
- Population Normal (%) [2]: 94% and 98% and 96%
- Population Pyknosed Nuclei (%) [2]: 53% and 55% and 45%
- Population Tubulin-Different-Phenotype (%) [2]: 43% and 26% and 29%
- Total Cell Count [2]: 247 and 189 and 243
- Population Apoptotic (%) [3]: 68% and 73%
- Population Fragmented Nuclei (%) [3]: 20% and 14% and 21%
- Population Healthy Nuclei (%) [3]: 6% and 12% and 9%
- Population Hoechst High Intensity Objects (%) [3]: 17%
- Population Membrane Permeable-Phenotype (%) [3]: 10%
- Population Mitochondria Different-Phenotype (%) [3]: 76% and 85% and 86%
- Population Mitotic Cells (%) [3]: 31% and 26%
- Population Normal (%) [3]: 82%
- Population Pyknosed Nuclei (%) [3]: 73% and 68%
- Population Tubulin-Different-Phenotype (%) [3]: 71% and 66%
- Total Cell Count [3]: 404 and 541 and 467
- Population Apoptotic (%) [4]: 51% and 84% and 91%
- Population Fragmented Nuclei (%) [4]: 9% and 13% and 19%
- Population Healthy Nuclei (%) [4]: 28% and 26% and 20%
- Population Hoechst High Intensity Objects (%) [4]: 8% and 13% and 20%
- Population Mitochondria Different-Phenotype (%) [4]: 43% and 78% and 82%
- Population Normal (%) [4]: 92% and 86% and 79%
- Population Pyknosed Nuclei (%) [4]: 61% and 60%
- Population Tubulin-Different-Phenotype (%) [4]: 43% and 40% and 57%
- Total Cell Count [4]: 225 and 185 and 216
- Population Apoptotic (%) [5]: 26% and 40% and 55%
- Population Fragmented Nuclei (%) [5]: 18% and 19%
- Population Healthy Nuclei (%) [5]: 19% and 18% and 14%
- Population Hoechst High Intensity Objects (%) [5]: 19% and 18% and 16%
- Population Membrane Permeable-Phenotype (%) [5]: 6% and 5% and 2%
- Population Mitochondria Different-Phenotype (%) [5]: 72% and 77% and 78%
- Population Mitotic Cells (%) [5]: 73% and 60% and 44%
- Population Normal (%) [5]: 80% and 81% and 83%
- Population Pyknosed Nuclei (%) [5]: 61% and 62% and 66%
- Population Tubulin-Different-Phenotype (%) [5]: 48% and 57% and 65%
- Total Cell Count [5]: 594 and 385 and 349
- Population Apoptotic (%) [6]: 29% and 24%
- Population Fragmented Nuclei (%) [6]: 3% and 2% and 6%
- Population Healthy Nuclei (%) [6]: 64% and 67% and 57%
- Population Hoechst High Intensity Objects (%) [6]: 3% and 2%
- Population Membrane Permeable-Phenotype (%) [6]: 3% and 4%
- Population Mitochondria Different-Phenotype (%) [6]: 41% and 43% and 33%
- Population Mitotic Cells (%) [6]: 70% and 75%
- Population Normal (%) [6]: 96% and 97%
- Population Pyknosed Nuclei (%) [6]: 32% and 30% and 36%
- Population Tubulin-Different-Phenotype (%) [6]: 52% and 36% and 34%
- Total Cell Count [6]: 298 and 240 and 293
- Population Apoptotic (%) [7]: 81% and 77% and 85%
- Population Fragmented Nuclei (%) [7]: 28% and 20% and 26%
- Population Healthy Nuclei (%) [7]: 3% and 5%
- Population Hoechst High Intensity Objects (%) [7]: 19% and 18% and 20%
- Population Membrane Permeable-Phenotype (%) [7]: 8% and 9% and 0%
- Population Mitochondria Different-Phenotype (%) [7]: 58% and 77% and 81%
- Population Mitotic Cells (%) [7]: 18% and 22% and 14%
- Population Normal (%) [7]: 80% and 81% and 79%
- Population Pyknosed Nuclei (%) [7]: 68% and 74% and 69%
- Population Tubulin-Different-Phenotype (%) [7]: 33% and 54%
- Total Cell Count [7]: 495 and 531 and 410
- Population Apoptotic (%) [8]: 96% and 55% and 93%
- Population Fragmented Nuclei (%) [8]: 15% and 11%
- Population Healthy Nuclei (%) [8]: 36% and 42% and 39%
- Population Hoechst High Intensity Objects (%) [8]: 17% and 10% and 14%
- Population Membrane Permeable-Phenotype (%) [8]: 7% and 5% and 11%
- Population Mitochondria Different-Phenotype (%) [8]: 95% and 51% and 90%
- Population Normal (%) [8]: 82% and 89% and 85%
- Population Pyknosed Nuclei (%) [8]: 48% and 45%
- Population Tubulin-Different-Phenotype (%) [8]: 46% and 47% and 74%
- Total Cell Count [8]: 210 and 253 and 187
- Population Apoptotic (%) [9]: 23% and 35% and 54%
- Population Fragmented Nuclei (%) [9]: 21% and 28% and 19%
- Population Healthy Nuclei (%) [9]: 17% and 11% and 15%
- Population Hoechst High Intensity Objects (%) [9]: 22% and 24%
- Population Membrane Permeable-Phenotype (%) [9]: 4% and 5%
- Population Mitochondria Different-Phenotype (%) [9]: 54% and 70% and 71%
- Population Mitotic Cells (%) [9]: 77% and 64% and 45%
- Population Normal (%) [9]: 77% and 75%
- Population Pyknosed Nuclei (%) [9]: 60% and 64%
- Population Tubulin-Different-Phenotype (%) [9]: 39% and 52%
- Total Cell Count [9]: 604 and 398 and 345
- Population Apoptotic (%) [10]: 20% and 12%
- Population Fragmented Nuclei (%) [10]: 4% and 3%
- Population Healthy Nuclei (%) [10]: 82% and 80% and 81%
- Population Hoechst High Intensity Objects (%) [10]: 4% and 3%
- Population Membrane Permeable-Phenotype (%) [10]: 3% and 1%
- Population Mitochondria Different-Phenotype (%) [10]: 17% and 20% and 18%
- Population Mitotic Cells (%) [10]: 76% and 79% and 87%
- Population Normal (%) [10]: 95% and 96%
- Population Pyknosed Nuclei (%) [10]: 12% and 15%
- Population Tubulin-Different-Phenotype (%) [10]: 41% and 35% and 33%
- Total Cell Count [10]: 527 and 453 and 385
- Population Apoptotic (%) [11]: 90% and 84% and 81%
- Population Fragmented Nuclei (%) [11]: 37% and 29% and 32%
- Population Healthy Nuclei (%) [11]: 2% and 3%
- Population Hoechst High Intensity Objects (%) [11]: 22% and 20% and 23%
- Population Membrane Permeable-Phenotype (%) [11]: 14% and 11%
- Population Mitochondria Different-Phenotype (%) [11]: 71% and 57% and 77%
- Population Mitotic Cells (%) [11]: 9% and 15% and 18%
- Population Normal (%) [11]: 77% and 79% and 76%
- Population Pyknosed Nuclei (%) [11]: 60% and 67% and 64%
- Population Tubulin-Different-Phenotype (%) [11]: 28% and 64% and 55%
- Total Cell Count [11]: 401 and 536 and 484
- Population Apoptotic (%) [12]: 92% and 82% and 60%
- Population Fragmented Nuclei (%) [12]: 15% and 17% and 12%
- Population Healthy Nuclei (%) [12]: 52% and 54% and 64%
- Population Hoechst High Intensity Objects (%) [12]: 16% and 12% and 11%
- Population Membrane Permeable-Phenotype (%) [12]: 4% and 6%
- Population Mitochondria Different-Phenotype (%) [12]: 95% and 91% and 32%
- Population Normal (%) [12]: 83% and 87% and 88%
- Population Pyknosed Nuclei (%) [12]: 32% and 27% and 23%
- Population Tubulin-Different-Phenotype (%) [12]: 46% and 86% and 45%
- Total Cell Count [12]: 209 and 191 and 306
